The text below walks through data of ChEMBL document CHEMBL1129494, “Structure-based design of lipophilic quinazoline inhibitors of thymidylate synthase” (J Med Chem, 1996).

The IC50 is the midpoint of a concentration-inhibition curve. In general, Inhibition refers to the relative decrease from the control value, in per cent.

Experiment [1] deals with CCRF-CEM. Description: Activity for growth inhibition in tissue culture of human leukemias (CCRF-CEM). value in parenthesis indicates % inhibition. It counts as functional, cell-based.
Experiment [2] has as its system CCRF-CEM. The experiment is described as follows: (§1) Inhibition of CCRF-CEM (human leukemia) cell growth in vitro. Also noted: concentration or dose not given beside the values. It counts as functional. Put shortly: (§2)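 MTT colorimetric growth assay (modified Mosmann) in CCRF-CEM human leukemia cells seeded at 10 000 cells/well in RPMI-1640 with 5% fetal calf serum and 0.5% DMSO. Nine 2-fold serial dilutions of compound, 5 day incubation, then 4 h MTT and formazan dissolved in DMSO for spectrophotometric reading. IC50 taken from semilog plots of the mean of four growth assessments per dilution relative to control cultures.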

In experiment [3] the test system is GC3/MTK-. The experiment is described as follows: Inhibition of GC3/M TK- (human adenocarcinoma) cell growth in vitro. It counts as functional, cell-based. Put shortly: (§3)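 Thymidine kinase-deficient human adenocarcinoma GC3/M TK- cells seeded at 10 000 cells/well in RPMI-1640 with 10% fetal calf serum and 0.5% DMSO. Compound given as nine 2-fold serial dilutions over a 5 day incubation, then 4 h MTT and spectrophotometric formazan read after DMSO dissolution. IC50 from semilog plots of the mean of four growth assessments relative to control cultures.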

Experiment [4] deals with GC3/MTK-. The experiment is described as follows: (§4) Inhibitory activity of compound against growth of thymidine kinase-deficient human adenocarcinoma cell line (GC3/M TK-) in tissue culture. It counts as functional. Also noted: concentration or dose not given beside the values. Put shortly: (§5)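 MTT colorimetric growth assay in the thymidine kinase-deficient human adenocarcinoma line. Seeded at 10 000 cells/well in RPMI-1640 with 10% fetal calf serum and 0.5% DMSO. Nine 2-fold serial dilutions of compound, 5 day incubation, then 4 h MTT. Formazan dissolved in DMSO and read spectrophotometrically. IC50 taken from semilog plots of the mean of four growth assessments per dilution, relative to control cultures.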

The subject of experiment [5] is L1210. The experiment is described as follows: Inhibition of murine L1210 cell line tissue culture growth. It counts as functional, cell-based. As to conditions: Mus musculus. The procedure, abridged: (§6)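 Murine L1210 leukemia cells seeded at 1000 cells/well in RPMI-1640 containing 5% fetal calf serum and 0.5% DMSO, exposed to nine 2-fold serial dilutions for 3 days. Growth was read by MTT (4 h), with formazan dissolved in DMSO and measured spectrophotometrically. IC50 comes from semilog concentration plots of the mean of four assessments per dilution versus control growth.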

Experiment [6] deals with Thymidylate synthase (Escherichia coli) (UniProt C3SWJ7).
Sequence of Thymidylate synthase (Escherichia coli) (C3SWJ7 1-264): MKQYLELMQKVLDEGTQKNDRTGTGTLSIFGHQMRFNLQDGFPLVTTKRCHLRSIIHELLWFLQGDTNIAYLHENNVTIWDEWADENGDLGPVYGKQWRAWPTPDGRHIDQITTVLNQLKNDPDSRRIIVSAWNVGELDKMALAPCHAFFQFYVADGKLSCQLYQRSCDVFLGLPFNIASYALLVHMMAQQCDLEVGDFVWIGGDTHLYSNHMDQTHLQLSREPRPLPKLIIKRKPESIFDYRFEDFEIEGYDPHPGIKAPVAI
For experiment [7] the target is unchanged. The source holds these as a separate data set.
In experiment [8] the target is Thymidylate synthase (Homo sapiens) (UniProt P04818).
Sequence of Thymidylate synthase (Homo sapiens) (P04818 2-313 limits assumed): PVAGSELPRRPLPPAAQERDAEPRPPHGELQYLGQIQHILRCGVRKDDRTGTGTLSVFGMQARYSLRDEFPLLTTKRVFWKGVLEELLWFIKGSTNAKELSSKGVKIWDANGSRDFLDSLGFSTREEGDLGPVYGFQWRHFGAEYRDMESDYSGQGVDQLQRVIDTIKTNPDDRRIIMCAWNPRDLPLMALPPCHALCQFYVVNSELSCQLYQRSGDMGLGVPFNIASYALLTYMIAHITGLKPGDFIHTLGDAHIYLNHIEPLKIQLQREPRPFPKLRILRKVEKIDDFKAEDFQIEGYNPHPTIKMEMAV
Experiment [9] shares this target. This is another data set of the same source.
In experiment [10] the test system is CCRF-CEM. The experiment is described as follows: Inhibitory activity of compound against growth of human leukemias (CCRF-CEM) cell line in tissue culture. It counts as functional. Put shortly: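 CCRF-CEM human leukemia cells seeded at 10 000 cells/well in RPMI-1640 with 5% fetal calf serum and 0.5% DMSO. Exposed to nine 2-fold serial dilutions for 5 days, followed by 4 h with MTT. Formazan dissolved in DMSO and measured spectrophotometrically. IC50 read from semilog plots of the mean of four growth assessments per dilution versus control growth.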

The test system of experiment [11] is GC3/MTK-. Described as §4. It counts as functional. Put shortly:
as §5

Experiment [12] has as its system L1210. The experiment is described as follows: (§7) Inhibition of L1210 (murine leukemia) cell growth in vitro. It counts as functional, Mus musculus. Put shortly: as §6
In experiment [13] the test system is CCRF-CEM. The description is as §1. It counts as functional, cell-based. Put shortly:
as §2

For experiment [14], the system named is CCRF-CEM. The experiment is described as follows: Activity for growth inhibition in tissue culture of human leukemias (CCRF-CEM); Insoluble. It counts as functional, cell-based. The procedure, abridged: as §2
In experiment [15] the test system is GC3/MTK-. The experiment is described as follows: Inhibition of GC3/M TK- (human adenocarcinoma) cell growth in vitro; Insoluble. It counts as functional, cell-based. Put shortly: as §3
For experiment [16], the system named is L1210. Description: Activity for growth inhibition in tissue culture of murine (L1210); Insoluble. It counts as functional, cell-based, Mus musculus. The procedure, abridged:
as §6

Experiment [17] concerns CCRF-CEM. The experiment is described as follows: Inhibitory activity of compound against growth of human leukemias (CCRF-CEM) in tissue culture. It counts as functional. The procedure, abridged: as §2
The test system of experiment [18] is L1210. The description is as §7. Details: concentration or dose not given beside the values. It counts as functional, Mus musculus. The procedure, abridged:
as §6

Experiment [19] has as its system CCRF-CEM. The experiment is described as follows: Inhibitory activity of compound against growth of human leukemias (CCRF-CEM) cell lne in tissue culture. It counts as functional. Put shortly: as §2
In experiment [20] the test system is GC3/MTK-. The experiment is described as follows: Activity for growth inhibition in tissue culture of thymidine kinase-deficient human adenocarcinoma cell line (GC3/M TK-)value in parenthesis indicates % inhibition. It counts as functional, cell-based.
Experiment [21] concerns CCRF-CEM. Description: Activity for growth inhibition in tissue culture of human leukemias (CCRF-CEM). It counts as functional, cell-based. Put shortly: as §2
The subject of experiment [22] is CCRF-CEM. The experiment is described as follows: Activity for growth inhibition in tissue culture of human leukemias( CCRF-CEM). It counts as functional, cell-based. Put shortly: as §2

On to `C#CCN(Cc1ccc2nc(C)nc(O)c2c1)c1cccc(CO)c1`, for which the IC50 in the experiment on CCRF-CEM [1] was more than 54 µM; with GC3/MTK- [3], more than 54 µM; with L1210 [5] it was 48 µM. Further, the Inhibition in the experiment with CCRF-CEM [2] amounted to 30%; with GC3/MTK- [4] it was 22%. Besides, the results for the Kii in experiment [6] and in experiment [9] were 5.1 µM and 1.2 µM, respectively. The Kis in [7] turned out to be 1.7 µM; in experiment [8] it was 0.62 µM.
Take `C#CCN(Cc1ccc2nc(C)nc(O)c2c1)c1cccc(C(F)(F)F)c1`: the Inhibition with CCRF-CEM [10] is reported as 41%; with GC3/MTK- [11] it was 25%; in the experiment on L1210 [12], 35%. In addition, the IC50 is more than 4.3 µM in the experiment with GC3/MTK- [3], more than 2.2 µM with L1210 [5] and more than 4.3 µM with CCRF-CEM [13].
As for `C#CCN(Cc1ccc2nc(C)nc(O)c2c1)c1ccc(S(N)(=O)=O)c(C(F)(F)F)c1`, the IC50 entry in the experiment on CCRF-CEM [14], with GC3/MTK- [15] and in the experiment with L1210 [16] was “Insoluble” throughout. Besides, the Kii worked out at 0.061 µM in [6] and 0.07 µM in experiment [9]. Moreover, the results for the Kis in experiment [7] and in experiment [8] were 0.024 µM and 0.036 µM, respectively.
With `C#CCN(Cc1ccc2nc(C)nc(O)c2c1)c1ccc(S(=O)(=O)N2CCN(C)CC2)cc1`, the Inhibition in the experiment with CCRF-CEM [17] was found to be 24%; in the experiment with GC3/MTK- [4] it was 17%; with L1210 [18] it was 27%. The IC50 in the experiment with GC3/MTK- [3], with L1210 [5] and in the experiment on CCRF-CEM [13] was more than 10 µM in each case. For the same compound, the Kii in experiment [6] was 0.28 µM; in experiment [9] it was 0.19 µM. Moreover, the values for the Kis in [7] and in experiment [8] were 0.13 µM and 0.083 µM, respectively.
On to `C#CCN(Cc1ccc2nc(C)nc(O)c2c1)c1cccc(C)c1`, for which the values for the Inhibition with CCRF-CEM [19], in the experiment on GC3/MTK- [11] and in the experiment on L1210 [18] were 20%, 34% and 30%, respectively. Moreover, the IC50 with GC3/MTK- [20], with L1210 [5] and in the experiment with CCRF-CEM [13] was more than 5 µM each time. Further, the results for the Kii in experiment [6] and in experiment [9] were 16 µM and 3.4 µM, respectively. The Kis in experiment [7] is 3.4 µM; in experiment [8], 1.4 µM.
Take `C#CCN(Cc1ccc2nc(C)nc(O)c2c1)c1ccc(C#N)cc1`: the half-maximal inhibitory concentration (IC50) in the experiment on CCRF-CEM [21], with GC3/MTK- [3] and with L1210 [5] was more than 5 µM each time. Also, the Inhibition in the experiment on CCRF-CEM [2] stood at 10%; with L1210 [18] it was 35%. Also, the Kii in [6] was 0.33 µM; in experiment [9] it was 0.17 µM. For the same compound, the Kis in experiment [7] was determined as 0.15 µM; in experiment [8], 0.076 µM.
Turning to `C#CCN(Cc1ccc2nc(C)nc(O)c2c1)c1ccc(Cl)cc1`, the IC50 in the experiment with CCRF-CEM [22] and with L1210 [5] was more than 4 µM each time. Besides, the Inhibition in the experiment with CCRF-CEM [2] came out at 20%; in the experiment with L1210 [18], 25%. Moreover, the Kii in [6] came out at 3.7 µM; in experiment [9] it was 0.77 µM. For the same compound, the Kis came to 0.85 µM in experiment [7] and 0.36 µM in experiment [8].
`C#CCN(Cc1ccc2nc(C)nc(O)c2c1)c1ccc(C(=O)NC(CCC(=O)O)C(=O)O)cc1` (centres undefined): the IC50 with CCRF-CEM [21] is 0.029 µM; in the experiment on GC3/MTK- [3], 0.048 µM; in the experiment with L1210 [5] it was 0.045 µM. The Kis is 0.0048 µM in experiment [7] and 0.0085 µM in experiment [8]. The compound further had a Kii in experiment [9] of 0.0071 µM.
For `C#CCN(Cc1ccc2nc(C)nc(O)c2c1)c1ccc(C#N)c(Cl)c1`, the values for the Inhibition in the experiment on CCRF-CEM [10] and in the experiment on GC3/MTK- [11] were 10% and 25%, respectively. In addition, the IC50 with GC3/MTK- [3] is 6.7 µM; in the experiment with L1210 [5], 4.5 µM; in the experiment on CCRF-CEM [13] it was more than 6.7 µM. Besides, the Kii in experiment [6] came out at 0.1 µM; in experiment [9], 0.079 µM. For the same compound, the Kis is 0.035 µM in experiment [7] and 0.037 µM in experiment [8].
